Assay results as given in paper PMC6436633 (ChemMedChem, 2018).
Like-named read-outs stand apart in the source and are kept apart here.

Key:
PfPK5 [1] = target: T1, PfPK5 (Plasmodium falciparum, UniProt P61075); conditions: read-out: PfPK5 IC50; cited from earlier work
PfPK5 [2] = target: T1, PfPK5; conditions: read-out: PfPK5 Kd; cited from earlier work
[3] = system: P. falciparum Dd2 asexual blood stage parasites; test: P. falciparum Dd2 asexual blood stage inhibition; format: cell-based, Plasmodium falciparum; conditions: read-out: blood stage parasite EC50, dose-response
Procedure, shortened: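 Asexual blood-stage P. falciparum Dd2 cultured with test compound in O-positive human blood for 72 h at 37 °C under 93% N2, 4% CO2, 3% O2, with 0.2% DMSO final. Nuclei then stained with SYBR Green I and fluorescence read. Data normalised to DMSO, with artesunate as positive control.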

PfPK5 [4] = target: T1, PfPK5; test: KINOMEscan active-site-directed competition binding assay, PfPK5; conditions: read-out: PfPK5 Kd(app), determined in duplicate, 0–30 μM
HuH7 cells = format: cell-based, human

T1 sequence (P61075 whole entry): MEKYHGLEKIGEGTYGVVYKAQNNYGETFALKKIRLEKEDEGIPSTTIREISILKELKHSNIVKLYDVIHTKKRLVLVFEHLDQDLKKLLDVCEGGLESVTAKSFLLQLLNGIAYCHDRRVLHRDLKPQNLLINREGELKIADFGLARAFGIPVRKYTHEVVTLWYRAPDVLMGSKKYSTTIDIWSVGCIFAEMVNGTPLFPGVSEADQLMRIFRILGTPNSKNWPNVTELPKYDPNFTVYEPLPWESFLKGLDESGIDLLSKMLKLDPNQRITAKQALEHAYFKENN

EC50 [3] | Kd (PfPK5 [4]) | EC50 (HuH7 cells) | SMILES | IC50 (PfPK5 [1]) | Kd (PfPK5 [2])
– | – | – | O=C1Nc2ccccc2/C1=C1/Nc2ccccc2/C1=N\O [indirubin-3´-monoxime] | 6 µM | –
– | – | – | CC(C)[C@H](CO)Nc1nc(Nc2cccc(Cl)c2)c2ncn(C(C)C)c2n1 [Purvalanol A, purvalanol A] | 8 µM | –
140 nM | 370 nM | 67 µM | Nc1nc(Nc2ccc(S(N)(=O)=O)cc2)nn1C(=S)Nc1c(F)cccc1F [Compound 1a] | – | 320 nM
